Experimental data taken from PMC9894006 (Journal of Insect Science, 2023).
“And” between values parts separate entries of the source, which are not always exact repeats. Equal entries are not always repeated.

Key:
male B. odoriphaga = conditions: ref Li et al. 2008; cited from earlier work
recombinant BodoOBP10 [1] = target: T1, recombinant BodoOBP10 (Bradysia odoriphaga, UniProt A0A2S0X9G4); experiment: Competitive fluorescence binding assay with 1-NPN as reporter; conditions: competitive dissociation constant from IC50, 1-NPN reporter
T1 sequence (A0A2S0X9G4 20-144): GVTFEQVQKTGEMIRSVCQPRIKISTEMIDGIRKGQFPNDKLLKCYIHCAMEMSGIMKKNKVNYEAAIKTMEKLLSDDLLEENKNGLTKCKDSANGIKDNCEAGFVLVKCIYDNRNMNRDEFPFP
Summary of the method: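 Refolded, Ni-purified, tag-cleaved BodoOBP10 (2 µM stock, 20 mM Tris-HCl pH 7.4) was titrated with test compounds (1 mM methanol stocks) displacing the 1-NPN reporter. Ex 337 nm, em 350–500 nm. IC50 is the ligand concentration halving initial fluorescence. Ki = [IC50]/(1 + [1-NPN]/K1-NPN), using free 1-NPN and the protein/1-NPN dissociation constant. Triplicate means.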

[2] = test system: antennae of B. odoriphaga adult females; experiment: Electroantennogram; set-up: species or system Bradysia odoriphaga; conditions: odorant at 10 μg/μL, adult females 12 h after emergence
Summary of the method: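 30 nL of 6 μg/μL dsOBP10 or dsGFP was injected into one-day-old pupal abdomens; knockdown was checked by RT-qPCR in triplicate. Antennae of females 12 h post-emergence were detached, base on reference and tip on recording glass electrodes. Stimulus was 10 μl of a 10 μg/μL sulfur volatile on filter paper, pipetted after 10 s. Hexane control was given before and after. Ten replicates; one-way ANOVA with Tukey, means ± SE.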

[3] = test system: antennae of adult B. odoriphaga; conditions: ref Yang et al. 2019; cited from earlier work
B. odoriphaga females = conditions: ref Yang et al. 2019; cited from earlier work
recombinant BodoOBP10 [4] = target: T1, recombinant BodoOBP10; experiment: Binding curve of the fluorescence reporter 1-NPN
Summary of the method: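 Recombinant BodoOBP10 was expressed in E. coli BL21(DE3) from pBM30 with 0.5 mM IPTG for 12 h at 28°C. Inclusion bodies were solubilised in 50 mM Tris pH 6.8 with 0.2% Triton X-100 and 6 M guanidine HCl. Protein was Ni-affinity purified and the His tag removed by enterokinase. Protein stock was 2 µM in 20 mM Tris-HCl pH 7.4; 1-NPN stock was 1 mM in methanol. Ex 337 nm, em 350–500 nm, 10-nm slit; triplicate means.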

| Compound | behavioral responses in male B. odoriphaga (male B. odoriphaga) | Ki (recombinant BodoOBP10 [1]) | EAG response in dsOBP10-injected insects compared with control (dsGFP-injected) [2] | EAG response in dsOBP10-injected insects compared with control (dsGFP-injected) ([2]; listed as diallyl disulﬁde) | EAG responses / antennal preference of B. odoriphaga adults [3] | female oviposition (B. odoriphaga females) | Ki (recombinant BodoOBP10 [4]) [nM] |
| --- | --- | --- | --- | --- | --- | --- | --- |
| CCCCCCCCCCCCCCCCC [n- Heptadecane, n-Heptadecane] | can lead to behavioral responses | > 50 µM | – | – | – | – | – |
| C=CCSSCC=C [Diallyl disulfide] | – | 8.01 µM and < 10 µM | significantly reduced | reduced | stimulate the EAG responses | stimulate female oviposition | – |
| c1ccc(Nc2cccc3ccccc23)cc1 [1-NPN, N-phenyl-1-naphthylamine] | – | – | – | – | – | – | 780 |
